Results published in ChEMBL document CHEMBL3632617, “Chrysin-benzothiazole conjugates as antioxidant and anticancer agents” (Bioorg Med Chem Lett, 2015).
In brackets after ≈: the same amount, converted by molar mass.

What was measured:
[1] = Cytotoxicity against human CaSki cells after 48 hrs by SRB assay; assay type: functional, cell-based; details: Ca-Ski
Method in brief: (§1)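 Cell lines (HeLa, CaSki, SK-OV-3, MDCK) were obtained from ATCC. The colorimetric end point used the protein-binding dye sulforhodamine B.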

[2] = Antioxidant activity assessed as DPPH radical scavenging activity after 25 mins by UV-Visible spectrophotometric analysis; assay type: physicochemical
Method in brief: (§2)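 Radical scavenging by DPPH (Brand–Williams method) and by ABTS radical-cation decolorization via single electron transfer. Ascorbic acid served as the reference. IC50 is the concentration that inhibits 50% of the radicals. Results are the average of triplicate analyses.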

MDCK = assay: Cytotoxicity against MDCK cells after 48 hrs by SRB assay; assay type: cell-based; details: Canis lupus familiaris; method in brief: as §1
[3] = Antioxidant activity assessed as ABTS radical scavenging activity after 10 mins by UV-Visible spectrophotometric analysis; assay type: physicochemical; method in brief: as §2
HeLa [4] = assay: Cytotoxicity against human HeLa cells after 48 hrs by SRB assay; assay type: functional, cell-based; method in brief: as §1
SK-OV-3 = assay: Cytotoxicity against human SKOV3 cells after 48 hrs by SRB assay; assay type: functional, cell-based; details: SK-OV-3, 48 h; method in brief: as §1
HeLa [5] = assay: Cytotoxicity against human HeLa cells; assay type: functional, cell-based

Row | Structure (SMILES) | IC50 [1] [µg/mL] | IC50 [2] [µg/mL] | CC50 (MDCK) [µg/mL] | IC50 [3] [µg/mL] | IC50 (HeLa [4]) [µg/mL] | IC50 (SK-OV-3) [µg/mL] | IC50 (HeLa [5]) [µg/mL]
1 | O=c1cc(-c2ccccc2)oc2cc(OCCCCNc3nc4ccccc4s3)cc(O)c12 | 14.6 (≈ 31.9 µM) | 26.45 (≈ 57.7 µM) | 348 (≈ 758 µM) | 8.567 (≈ 18.7 µM) | 4.75 (≈ 10.4 µM) | 48.5 (≈ 106 µM) | 
2 | Cc1ccc2nc(NCCCCOc3cc(O)c4c(=O)cc(-c5ccccc5)oc4c3)sc2c1 | 15.5 (≈ 32.9 µM) | 28.13 (≈ 59.5 µM) | 294 (≈ 621 µM) | 8.785 (≈ 18.6 µM) | 6.56 (≈ 13.9 µM) | 48.4 (≈ 102 µM) | 
3 | COc1ccc2nc(NCCCCOc3cc(O)c4c(=O)cc(-c5ccccc5)oc4c3)sc2c1 | 16.1 (≈ 33 µM) | 23.87 (≈ 48.9 µM) | 285 (≈ 583 µM) | 7.356 (≈ 15.1 µM) | 6.15 (≈ 12.6 µM) | 38.1 (≈ 78.1 µM) | 
4 | CCOc1ccc2nc(NCCCCOc3cc(O)c4c(=O)cc(-c5ccccc5)oc4c3)sc2c1 | 15.1 (≈ 29.9 µM) | 24.41 (≈ 48.6 µM) | 306 (≈ 610 µM) | 8.853 (≈ 17.6 µM) | 5.25 (≈ 10.4 µM) | 35.3 (≈ 70.3 µM) | 
5 | O=c1cc(-c2ccccc2)oc2cc(OCCCCNc3nc4ccc([N+](=O)[O-])cc4s3)cc(O)c12 | 13.2 (≈ 26.3 µM) | 30.25 (≈ 60.1 µM) | 310 (≈ 615 µM) | 8.135 (≈ 16.2 µM) | 6.44 (≈ 12.8 µM) | 41.4 (≈ 82.3 µM) | 
6 | N#Cc1ccc2nc(NCCCCOc3cc(O)c4c(=O)cc(-c5ccccc5)oc4c3)sc2c1 | 18.8 (≈ 39 µM) | 15.56 (≈ 32.2 µM) | 312 (≈ 646 µM) | 6.543 (≈ 13.5 µM) | 8.53 (≈ 17.6 µM) | 43.7 (≈ 90.4 µM) | 
7 | O=c1cc(-c2ccccc2)oc2cc(OCCCCNc3nc4ccc(Cl)cc4s3)cc(O)c12 | 12.4 (≈ 25.2 µM) | 13.16 (≈ 26.7 µM) | 338 (≈ 685 µM) | 4.156 (≈ 8.43 µM) | 5.95 (≈ 12.1 µM) | 39.2 (≈ 79.6 µM) | 
8 | O=c1cc(-c2ccccc2)oc2cc(OCCCCNc3nc4ccc(Br)cc4s3)cc(O)c12 | 12.4 (≈ 23.1 µM) | 16.09 (≈ 29.9 µM) | 289 (≈ 538 µM) | 6.565 (≈ 12.2 µM) | 6.56 (≈ 12.2 µM) | 35.1 (≈ 65.3 µM) | 
9 | O=c1cc(-c2ccccc2)oc2cc(OCCCCNc3nc4ccc(I)cc4s3)cc(O)c12 | 13.2 (≈ 22.5 µM) | 25.44 (≈ 43.5 µM) | 298 (≈ 510 µM) | 9.836 (≈ 16.8 µM) | 8.12 (≈ 13.9 µM) | 56.4 (≈ 96.6 µM) | 
10 | O=c1cc(-c2ccccc2)oc2cc(OCCCCNc3nc4ccc(F)cc4s3)cc(O)c12 | 13.4 (≈ 28 µM) | 14.74 (≈ 30.9 µM) | 324 (≈ 680 µM) | 5.246 (≈ 11 µM) | 5.03 (≈ 10.6 µM) | 33.7 (≈ 70.8 µM) | 
11 | O=c1cc(-c2ccccc2)oc2cc(OCCCCNc3nc4c(F)cc(F)cc4s3)cc(O)c12 | 10.8 (≈ 21.9 µM) | 15.12 (≈ 30.6 µM) | 307 (≈ 621 µM) | 5.764 (≈ 11.7 µM) | 5.56 (≈ 11.2 µM) | 36.8 (≈ 74.5 µM) | 
12 | O=c1cc(-c2ccccc2)oc2cc(OCCCCNc3nc4ccc(C(F)(F)F)cc4s3)cc(O)c12 | 11.2 (≈ 21.3 µM) | 16.27 (≈ 30.9 µM) | 278 (≈ 529 µM) | 4.953 (≈ 9.41 µM) | 7.84 (≈ 14.9 µM) | 37.2 (≈ 70.6 µM) | 
13 | CC(=O)Nc1ccc2nc(NCCCCOc3cc(O)c4c(=O)cc(-c5ccccc5)oc4c3)sc2c1 | 11.4 (≈ 22 µM) | 29.16 (≈ 56.6 µM) | 291 (≈ 565 µM) | 8.355 (≈ 16.2 µM) | 6.91 (≈ 13.4 µM) | 51.3 (≈ 99.4 µM) | 
14 | O=C(O)c1ccc2nc(NCCCCOc3cc(O)c4c(=O)cc(-c5ccccc5)oc4c3)sc2c1 | 12.1 (≈ 24 µM) | 21.66 (≈ 43.1 µM) | 324 (≈ 645 µM) | 6.742 (≈ 13.4 µM) | 8.42 (≈ 16.8 µM) | 43.3 (≈ 86.3 µM) | 
15 | CC(=O)c1ccc2nc(NCCCCOc3cc(O)c4c(=O)cc(-c5ccccc5)oc4c3)sc2c1 | 14.5 (≈ 29 µM) | 30.72 (≈ 61.4 µM) | 311 (≈ 621 µM) | 7.026 (≈ 14 µM) | 7.78 (≈ 15.6 µM) | 34.3 (≈ 68.4 µM) | 
16 | CCC(=O)c1ccc2nc(NCCCCOc3cc(O)c4c(=O)cc(-c5ccccc5)oc4c3)sc2c1 | 17.8 (≈ 34.7 µM) | 32.23 (≈ 62.6 µM) | 296 (≈ 574 µM) | 7.157 (≈ 13.9 µM) | 6.26 (≈ 12.2 µM) | 35.6 (≈ 69.3 µM) | 
17 | CCCC(=O)c1ccc2nc(NCCCCOc3cc(O)c4c(=O)cc(-c5ccccc5)oc4c3)sc2c1 | 17.8 (≈ 33.6 µM) | 38.98 (≈ 73.7 µM) | 278 (≈ 525 µM) | 8.535 (≈ 16.1 µM) | 7.17 (≈ 13.6 µM) | 41.6 (≈ 78.7 µM) | 
18 | O=c1cc(-c2ccccc2)oc2cc(OCCCCNNc3nc4ccccc4s3)cc(O)c12 | 14.6 (≈ 30.9 µM) | 24.34 (≈ 51.4 µM) | 316 (≈ 668 µM) | 8.734 (≈ 18.4 µM) | 4.64 (≈ 9.79 µM) | 51.7 (≈ 109 µM) | 
19 | O=C1O[C@H]([C@@H](O)CO)C(O)=C1O [ASCORBIC ACID] |  | 12.72 (≈ 72.2 µM) |  | 5.0925 (≈ 28.9 µM) |  |  | 
20 | O=c1cc(-c2ccccc2)oc2cc(O)cc(O)c12 [CHRYSIN] |  |  |  |  |  |  | 10.9 (≈ 43 µM)
